{"source": "ChEMBL document CHEMBL4308900", "about": "“Synthesis and identification of 2,4-bisanilinopyrimidines bearing 2,2,6,6-tetramethylpiperidine-N-oxyl as potential Aurora A inhibitors” (Bioorg Med Chem, 2019)", "key": {"HeLa [1]": {"tested_on": "HeLa", "experiment": "Induction of apoptosis in human HeLa cells assessed as late apoptotic cells at 0.1 uM after 12 hrs by Annexin V-FITC/propidium iodide staining-based flow cytometric analysis (reference value: 2.32%)", "assay_type": "functional"}, "HeLa [2]": {"tested_on": "HeLa", "experiment": "Induction of apoptosis in human HeLa cells assessed as late apoptotic cells at 5 uM after 12 hrs by Annexin V-FITC/propidium iodide staining-based flow cytometric analysis (reference value: 2.32%)", "assay_type": "functional"}, "Aurora kinase A [3]": {"molecular_target": "T1, Aurora kinase A (Homo sapiens, UniProt O14965)", "T1 sequence (O14965 whole entry)": "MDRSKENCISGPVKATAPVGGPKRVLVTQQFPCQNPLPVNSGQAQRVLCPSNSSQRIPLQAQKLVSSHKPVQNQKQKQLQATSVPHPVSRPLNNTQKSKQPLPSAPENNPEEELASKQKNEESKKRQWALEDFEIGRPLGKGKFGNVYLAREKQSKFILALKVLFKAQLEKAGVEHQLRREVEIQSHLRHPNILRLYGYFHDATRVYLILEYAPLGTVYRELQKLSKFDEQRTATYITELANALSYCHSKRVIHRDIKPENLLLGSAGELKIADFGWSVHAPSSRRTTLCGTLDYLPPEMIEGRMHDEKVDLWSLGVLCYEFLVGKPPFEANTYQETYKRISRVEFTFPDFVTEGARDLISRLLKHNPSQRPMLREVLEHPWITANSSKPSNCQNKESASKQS", "experiment": "Inhibition of Aurora A (unknown origin) using kemptide acetate salt as substrate after 30 mins by kinase-Glo luminescence method"}, "HepG2": {"tested_on": "HepG2", "experiment": "Antiproliferative activity against human HepG2 cells after 48 hrs by MTT assay", "assay_type": "functional", "conditions": "HepG2, 48 h", "method_in_brief": "(§1)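 MTT assay: cells attached 4–6 h at 37 °C, 5% CO2, then exposed 48 h to graded concentrations from DMSO stocks; 5 mg/mL MTT added for 4 h, formazan dissolved in DMSO, absorbance at 490 nm. GI50 from log plot of percent of control versus concentration; mean of three independent experiments.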"}, "Aurora kinase B [4]": {"molecular_target": "T2, Aurora kinase B (Homo sapiens, UniProt Q96GD4)", "T2 sequence (Q96GD4 whole entry)": "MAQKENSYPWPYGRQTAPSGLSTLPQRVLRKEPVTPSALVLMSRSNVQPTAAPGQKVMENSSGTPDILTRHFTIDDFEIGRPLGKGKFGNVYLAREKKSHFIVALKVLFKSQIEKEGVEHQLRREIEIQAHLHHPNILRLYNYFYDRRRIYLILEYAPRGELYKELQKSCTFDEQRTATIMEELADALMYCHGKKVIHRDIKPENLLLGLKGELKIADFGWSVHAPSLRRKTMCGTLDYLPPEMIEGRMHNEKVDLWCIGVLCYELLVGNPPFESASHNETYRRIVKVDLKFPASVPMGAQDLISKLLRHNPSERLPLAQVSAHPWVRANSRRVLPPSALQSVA", "experiment": "Inhibition of Aurora B (unknown origin) using kemptide acetate salt as substrate after 30 mins by kinase-Glo luminescence method"}, "HeLa [5]": {"tested_on": "HeLa", "experiment": "Induction of apoptosis in human HeLa cells assessed as downregulation of Bcl-2 protein expression up to 5 uM after 12 hrs by Western blot analysis", "assay_type": "functional, cell-based", "method_in_brief": "(§2)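 HeLa cells treated 12 h (0.1, 1, 5 μM for apoptosis proteins); lysed in Tris pH 7.5/NP-40/SDS buffer with protease inhibitors, equal protein on 10% SDS-PAGE, PVDF, 5% BSA block, primary antibodies overnight at 4 °C, β-actin loading control; mean ± SD.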"}, "HeLa [6]": {"tested_on": "HeLa", "experiment": "Cell cycle arrest in human HeLa cells assessed as decrease in accumulation at G1 phase after 12 hrs by propidium iodide staining-based flow cytometric analysis", "assay_type": "functional", "method_in_brief": "(§3)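 HeLa cells exposed 12 h to 1 or 5 μM compound diluted from DMSO (DMSO control), fixed, stained with propidium iodide; DNA content measured by flow cytometry and G1, S, G2/M fractions calculated from the DNA histogram.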"}, "HeLa [7]": {"tested_on": "HeLa", "experiment": "Cell cycle arrest in human HeLa cells assessed as decrease in cdc2 protein expression up to 5 uM after 12 hrs by Western blot analysis", "assay_type": "functional, cell-based", "method_in_brief": "as §2"}, "[8]": {"molecular_target": "T3, Aurora kinase A (Homo sapiens) (UniProt O14965)", "T3 sequence (whole entry)": "T1 sequence (O14965 whole entry)", "experiment": "Inhibition of Aurora A phosphorylation at Thr288 residue in human HeLa cells after 12 hrs by Western blot analysis", "assay_type": "cell-based", "method_in_brief": "(§4)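 HeLa cells given 0, 1.25, 2.5 or 5.0 μM for 12 h; lysates in buffer with phosphatase and protease inhibitors, 10% SDS-PAGE western blot probed for phospho-Aurora A Thr288, phospho-Aurora B Thr232 and total Aurora A/B, β-actin loading control; band levels as mean ± SD versus control.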"}, "HeLa [9]": {"tested_on": "HeLa", "experiment": "Cell cycle arrest in human HeLa cells assessed as accumulation at G1 phase at 5 uM after 12 hrs by propidium iodide staining-based flow cytometric analysis (reference value: 70.68%)", "assay_type": "functional", "method_in_brief": "as §3"}, "Aurora kinase B [10]": {"molecular_target": "T2, Aurora kinase B", "experiment": "Inhibition of Aurora B phosphorylation at Thr232 residue in human HeLa cells after 12 hrs by Western blot analysis", "assay_type": "cell-based", "method_in_brief": "as §4"}, "HeLa [11]": {"tested_on": "HeLa", "experiment": "Cell cycle arrest in human HeLa cells assessed as accumulation at G2/M phase after 12 hrs by propidium iodide staining-based flow cytometric analysis", "assay_type": "functional", "method_in_brief": "as §3"}, "HeLa [12]": {"tested_on": "HeLa", "experiment": "Induction of apoptosis in human HeLa cells assessed as early apoptotic cells at 1 uM after 12 hrs by Annexin V-FITC/propidium iodide staining-based flow cytometric analysis (reference value: 0.75%)", "assay_type": "functional"}, "HeLa [13]": {"tested_on": "HeLa", "experiment": "Induction of apoptosis in human HeLa cells assessed as viable cells at 5 uM after 12 hrs by Annexin V-FITC/propidium iodide staining-based flow cytometric analysis (reference value: 91.02%)", "assay_type": "functional", "conditions": "read-out: Activity"}, "HeLa [14]": {"tested_on": "HeLa", "experiment": "Cell cycle arrest in human HeLa cells assessed as accumulation at G1 phase at 1 uM after 12 hrs by propidium iodide staining-based flow cytometric analysis (reference value: 70.68%)", "assay_type": "functional", "method_in_brief": "as §3"}, "HeLa [15]": {"tested_on": "HeLa", "experiment": "Induction of apoptosis in human HeLa cells assessed as viable cells at 1 uM after 12 hrs by Annexin V-FITC/propidium iodide staining-based flow cytometric analysis (reference value: 91.02%)", "assay_type": "functional", "conditions": "read-out: Activity"}, "HeLa [16]": {"tested_on": "HeLa", "experiment": "Induction of apoptosis in human HeLa cells assessed as viable cells at 0.1 uM after 12 hrs by Annexin V-FITC/propidium iodide staining-based flow cytometric analysis (reference value: 91.02%)", "assay_type": "functional", "conditions": "read-out: Activity"}, "HeLa [17]": {"tested_on": "HeLa", "experiment": "Cell cycle arrest in human HeLa cells assessed as accumulation at G2/M phase at 5 uM after 12 hrs by propidium iodide staining-based flow cytometric analysis (reference value: 23.57%)", "assay_type": "functional", "method_in_brief": "as §3"}, "Aurora kinase B [18]": {"molecular_target": "T2, Aurora kinase B", "experiment": "Inhibition of Aurora B phosphorylation at Thr232 residue in human HeLa cells after 12 hrs by ELISA", "assay_type": "cell-based"}, "HeLa [19]": {"tested_on": "HeLa", "experiment": "Induction of apoptosis in human HeLa cells assessed as upregulation of Bax protein expression up to 5 uM after 12 hrs by Western blot analysis", "assay_type": "functional, cell-based", "method_in_brief": "as §2"}, "HeLa [20]": {"tested_on": "HeLa", "experiment": "Cell cycle arrest in human HeLa cells assessed as decrease in cyclin B1 protein expression up to 5 uM after 12 hrs by Western blot analysis", "assay_type": "functional, cell-based", "method_in_brief": "as §2"}, "Aurora kinase A [21]": {"molecular_target": "T1, Aurora kinase A", "experiment": "Inhibition of Aurora A phosphorylation at Thr288 residue in human HeLa cells after 12 hrs by ELISA", "assay_type": "cell-based"}, "LoVo": {"tested_on": "LoVo", "experiment": "Antiproliferative activity against human LoVo cells after 48 hrs by MTT assay", "assay_type": "functional", "method_in_brief": "as §1"}, "HeLa [22]": {"tested_on": "HeLa", "experiment": "Induction of apoptosis in human HeLa cells assessed as upregulation of caspase-9 protein expression up to 5 uM after 12 hrs by Western blot analysis", "assay_type": "functional, cell-based", "method_in_brief": "as §2"}, "Homo sapiens": {"species_on_record": "Homo sapiens", "experiment": "Selectivity ratio of IC50 for Aurora B (unknown origin) to IC50 for Aurora A (unknown origin)"}, "HeLa [23]": {"tested_on": "HeLa", "experiment": "Cell cycle arrest in human HeLa cells assessed as accumulation at G2/M phase at 1 uM after 12 hrs by propidium iodide staining-based flow cytometric analysis (reference value: 23.57%)", "assay_type": "functional", "method_in_brief": "as §3"}, "HeLa [24]": {"tested_on": "HeLa", "experiment": "Induction of apoptosis in human HeLa cells assessed as necrotic cells at 5 uM after 12 hrs by Annexin V-FITC/propidium iodide staining-based flow cytometric analysis (reference value: 5.92%)", "assay_type": "functional"}, "HeLa [25]": {"tested_on": "HeLa", "experiment": "Cell cycle arrest in human HeLa cells assessed as accumulation at S phase at 1 uM after 12 hrs by propidium iodide staining-based flow cytometric analysis (reference value: 5.74%)", "assay_type": "functional", "method_in_brief": "as §3"}, "HeLa [26]": {"tested_on": "HeLa", "experiment": "Antiproliferative activity against human HeLa cells after 48 hrs by MTT assay", "assay_type": "functional", "method_in_brief": "as §1"}}, "note": "Calls of active or inactive are those of the source. No cut-off for these calls is given here.", "data": [{"compound": "CC1(C)CC(NC(=O)c2ccc(Nc3ncc(F)c(Nc4ccc(C(=O)Nc5ccccc5Cl)cc4)n3)cc2)CC(C)(C)N1[O]", "values": [{"measurement": "Activity", "setting": "HeLa [1]", "value": 2.94, "unit": "%"}, {"measurement": "Activity", "setting": "HeLa [2]", "value": 16.66, "unit": "%"}, {"measurement": "IC50", "setting": "Aurora kinase A [3]", "value": 0.06, "unit": "nM"}, {"measurement": "GI50", "setting": "HepG2", "value": 1200, "unit": "nM"}, {"measurement": "IC50", "setting": "Aurora kinase B [4]", "value": 2.55, "unit": "nM"}, {"measurement": "Activity", "setting": "HeLa [5]", "value": "Active"}, {"measurement": "Activity", "setting": "HeLa [6]", "value": "Dose-dependent effect"}, {"measurement": "Activity", "setting": "HeLa [7]", "value": "Active"}, {"measurement": "inhibition", "setting": "[8]", "value": "Dose-dependent effect"}, {"measurement": "Activity", "setting": "HeLa [9]", "value": 39.67, "unit": "%"}, {"measurement": "inhibition", "setting": "Aurora kinase B [10]", "value": "Dose-dependent effect"}, {"measurement": "Activity", "setting": "HeLa [11]", "value": "Dose-dependent effect"}, {"measurement": "Activity", "setting": "HeLa [12]", "value": 3.28, "unit": "%"}, {"measurement": "viability at 5 µM", "setting": "HeLa [13]", "value": 67.7, "unit": "%"}, {"measurement": "Activity", "setting": "HeLa [14]", "value": 48, "unit": "%"}, {"measurement": "viability at 1 µM", "setting": "HeLa [15]", "value": 78.7, "unit": "%"}, {"measurement": "viability at 0.1 µM", "setting": "HeLa [16]", "value": 90.3, "unit": "%"}, {"measurement": "Activity", "setting": "HeLa [17]", "value": 60.33, "unit": "%"}, {"measurement": "IC50", "setting": "Aurora kinase B [18]", "value": 538, "unit": "nM"}, {"measurement": "Activity", "setting": "HeLa [19]", "value": "Active"}, {"measurement": "Activity", "setting": "HeLa [20]", "value": "Active"}, {"measurement": "IC50", "setting": "Aurora kinase A [21]", "value": 8, "unit": "nM"}, {"measurement": "GI50", "setting": "LoVo", "value": 7300, "unit": "nM"}, {"measurement": "Activity", "setting": "HeLa [22]", "value": "Active"}, {"measurement": "Ratio IC50", "setting": "Homo sapiens", "value": 42}, {"measurement": "Activity", "setting": "HeLa [23]", "value": 40.67, "unit": "%"}, {"measurement": "Activity", "setting": "HeLa [24]", "value": 10.75, "unit": "%"}, {"measurement": "Activity", "setting": "HeLa [25]", "value": 11.33, "unit": "%"}, {"measurement": "GI50", "setting": "HeLa [26]", "value": 400, "unit": "nM"}]}]}
